Reference: ChEMBL document CHEMBL1146121 (J Med Chem, 2006)

Experiments:
[1] = molecular target: T1, 1-deoxy-D-xylulose 5-phosphate reductoisomerase (Escherichia coli K-12, UniProt P45568); test: Inhibition of recombinant Escherichia coli DXR
T1 sequence (P45568 whole entry): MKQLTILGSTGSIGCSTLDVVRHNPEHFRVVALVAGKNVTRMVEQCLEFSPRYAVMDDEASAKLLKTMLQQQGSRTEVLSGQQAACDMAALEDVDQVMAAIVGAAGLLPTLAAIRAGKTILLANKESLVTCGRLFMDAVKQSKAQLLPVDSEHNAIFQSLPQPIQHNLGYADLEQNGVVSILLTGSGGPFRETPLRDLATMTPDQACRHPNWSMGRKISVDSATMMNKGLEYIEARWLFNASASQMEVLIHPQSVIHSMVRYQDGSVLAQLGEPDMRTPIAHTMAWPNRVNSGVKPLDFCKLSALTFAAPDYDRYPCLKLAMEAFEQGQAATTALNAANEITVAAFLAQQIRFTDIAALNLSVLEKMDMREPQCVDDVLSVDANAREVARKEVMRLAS
How it was run: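 Enzyme activity measured as conversion of DOXP to MEP, read out via the NADPH dependence of the reductoisomerase reaction.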

[2] = tested on: Plasmodium falciparum; test: Inhibition of Plasmodium falciparum Dd2; format: functional, organism-based
How it was run: (§1)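 Intraerythrocytic parasites cultured with the test agent in a semiautomated microdilution format. Growth was followed by incorporation of tritium-labelled hypoxanthine.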

[3] = tested on: Plasmodium falciparum; test: Inhibition of Plasmodium falciparum 3D7; format: functional, organism-based; how it was run: as §1

With `O=CN(O)C[C@@H]1C[C@H]1P(=O)(O)O` the IC50 [1] was 313 nM, the IC50 [2] was 2000 nM and the IC50 [3] was 2100 nM.

In the case of `CC(=O)N(O)C[C@@H]1C[C@H]1P(=O)(O)O`, the IC50 [1] is reported as 50 nM, the IC50 [2] is reported as 480 nM and the IC50 [3] is reported as 320 nM.

With `CC(=O)N(O)CC1CC1P(=O)(O)O` (centres undefined) the IC50 [1] was 160 nM.

For `CC(=O)N(O)CC1CC1(c1ccccc1)P(=O)(O)O` (centres undefined), the IC50 [1] was > 30000 nM.

For `O=CN(O)CCCP(=O)(O)O` [FOSMIDOMYCIN], the IC50 [2] was 480 nM and the IC50 [3] was 400 nM.

With `CCC(=O)N(O)C[C@@H]1C[C@H]1P(=O)(O)O` the IC50 [1] was > 3000 nM.

`CC(=O)N(O)CCCP(=O)(O)O` [FR-900098] showed an IC50 [1] of 58 nM, an IC50 [2] of 280 nM and an IC50 [3] of 240 nM.
